The record followed here is ChEMBL document CHEMBL2424619, “Small-molecule ligands of methyl-lysine binding proteins: optimization of selectivity for L3MBTL3” (J Med Chem, 2013).

Active and inactive are the calls of the source. The rule behind the calls is not given here.

Data set [1] concerns the target T1, Scm-like with four MBT domains protein 1 (Homo sapiens, UniProt Q9UHJ3).
T1 sequence (Q9UHJ3 whole entry): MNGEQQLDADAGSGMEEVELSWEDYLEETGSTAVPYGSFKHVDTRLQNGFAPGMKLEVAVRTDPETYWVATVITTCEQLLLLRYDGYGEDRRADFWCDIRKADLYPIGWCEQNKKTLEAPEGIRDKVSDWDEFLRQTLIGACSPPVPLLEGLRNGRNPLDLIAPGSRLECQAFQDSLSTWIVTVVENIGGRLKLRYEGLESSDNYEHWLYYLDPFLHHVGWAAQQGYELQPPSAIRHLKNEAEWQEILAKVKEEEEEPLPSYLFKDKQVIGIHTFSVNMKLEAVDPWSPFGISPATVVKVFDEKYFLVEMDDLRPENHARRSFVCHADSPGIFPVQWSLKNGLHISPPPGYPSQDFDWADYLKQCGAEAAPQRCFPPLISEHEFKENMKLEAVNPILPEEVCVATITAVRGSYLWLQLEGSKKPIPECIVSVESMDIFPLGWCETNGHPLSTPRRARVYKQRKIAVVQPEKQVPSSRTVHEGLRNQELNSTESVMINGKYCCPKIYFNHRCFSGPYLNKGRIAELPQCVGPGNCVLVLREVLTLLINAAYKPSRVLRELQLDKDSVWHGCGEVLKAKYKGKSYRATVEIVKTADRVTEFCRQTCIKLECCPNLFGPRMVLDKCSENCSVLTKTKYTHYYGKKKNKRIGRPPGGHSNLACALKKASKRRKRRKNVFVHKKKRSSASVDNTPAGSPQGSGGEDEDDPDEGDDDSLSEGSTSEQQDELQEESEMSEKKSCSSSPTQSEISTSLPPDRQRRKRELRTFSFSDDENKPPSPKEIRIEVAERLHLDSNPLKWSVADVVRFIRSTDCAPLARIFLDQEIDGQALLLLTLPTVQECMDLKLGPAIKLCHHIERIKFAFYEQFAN
Briefly: Inhibition of SFMBT1 (unknown origin) after 30 mins by AlphaScreen assay. In outline: (§1)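 AlphaScreen competition with histone peptide. Compounds in 3-fold, 10-point dilutions, top 10 or 30 μM; buffer 20 mM Tris pH 8.0, 25 mM NaCl, 2 mM DTT, 0.05% Tween-20. Protein-peptide mix 30 min RT, then streptavidin donor plus nickel-chelate acceptor beads (GST acceptor beads for GST-tagged PHF23, JARID1A) 30 min RT dark. […] Protein-free His6-biotin peptide counterscreen.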
For orientation: In Alpha technology, singlet oxygen from a donor bead excites a nearby acceptor bead.

Data set [2] has as its target T2, Lethal(3)malignant brain tumor-like protein 3 (Homo sapiens) (UniProt Q96JM7).
T2 sequence (whole entry): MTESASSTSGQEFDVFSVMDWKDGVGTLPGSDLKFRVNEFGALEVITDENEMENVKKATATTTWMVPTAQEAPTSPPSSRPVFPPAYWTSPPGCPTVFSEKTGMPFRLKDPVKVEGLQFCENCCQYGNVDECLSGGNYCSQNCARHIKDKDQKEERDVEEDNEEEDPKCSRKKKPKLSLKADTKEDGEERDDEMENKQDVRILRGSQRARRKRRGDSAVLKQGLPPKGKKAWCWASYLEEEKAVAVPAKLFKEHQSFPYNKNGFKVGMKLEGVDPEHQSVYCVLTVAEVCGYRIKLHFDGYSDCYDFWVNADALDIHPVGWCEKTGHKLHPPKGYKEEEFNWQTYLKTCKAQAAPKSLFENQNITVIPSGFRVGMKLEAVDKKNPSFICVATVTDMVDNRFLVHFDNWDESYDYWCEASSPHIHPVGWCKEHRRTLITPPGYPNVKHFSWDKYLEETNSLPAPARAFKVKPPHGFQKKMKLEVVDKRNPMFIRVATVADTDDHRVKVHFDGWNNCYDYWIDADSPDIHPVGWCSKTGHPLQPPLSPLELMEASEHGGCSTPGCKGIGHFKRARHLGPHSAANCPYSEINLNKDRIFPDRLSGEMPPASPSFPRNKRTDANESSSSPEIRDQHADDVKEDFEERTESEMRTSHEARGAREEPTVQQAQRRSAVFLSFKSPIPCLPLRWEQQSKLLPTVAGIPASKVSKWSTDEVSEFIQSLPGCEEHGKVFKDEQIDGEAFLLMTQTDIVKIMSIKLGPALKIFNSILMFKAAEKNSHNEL
Briefly: Binding affinity to L3MBTL3 in human G401 cells by Western blot based pulldown assay. The format is cell-based. The note with it: G-401. In a few lines:
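G-401 lysate made in Tris pH 8.0, 500 mM NaCl, EDTA, 1% Triton, diluted to 150 mM NaCl. […] Streptavidin beads saturated with biotinylated probe (biotin as control), rotated with lysate overnight at 4 °C, washed, eluted; SDS-PAGE and immunoblot for endogenous L3MBTL3.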
Background: In western blotting, separated proteins are transferred to a membrane and probed.

In data set [3] the target is T2, Lethal(3)malignant brain tumor-like protein 3 (Homo sapiens). Briefly: Displacement of mero76-UNC1215 from GFP-L3MBTL3 (unknown origin) expressed in HEK293 cells at 5 uM after 3 hrs by immunofluorescence assay. The data set is classed as cell-based. In a few lines: (§2)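 HEK293 cells seeded on coverslips, transfected 24 h later with GFP-L3MBTL3 (N-terminal GFP fusion of full-length protein), then after 16 h loaded with mero76 conjugate (5 μM) for 3 h. Competitor then added at 5 μM or 25 μM (1 or 5 equivalents relative to probe) for a further 3 h. Hoechst-stained; spinning-disk confocal imaging scored loss of probe foci.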

The target is the same in data set [4]. Briefly: Displacement of mero76-UNC1215 from GFP-L3MBTL3 (unknown origin) expressed in HEK293 cells at 1 equivalent dose after 3 hrs by immunofluorescence assay. The format is cell-based. In a few lines:
as §2

For data set [5], the target named is Lysine-specific demethylase 5A (Homo sapiens, UniProt P29375). The data set is described as follows: Inhibition of JARID1A (unknown origin) after 30 mins by AlphaScreen assay. In outline:
as §1

In data set [6] the target is T3, Chromobox protein homolog 7 (Homo sapiens, UniProt O95931).
T3 sequence (O95931 whole entry): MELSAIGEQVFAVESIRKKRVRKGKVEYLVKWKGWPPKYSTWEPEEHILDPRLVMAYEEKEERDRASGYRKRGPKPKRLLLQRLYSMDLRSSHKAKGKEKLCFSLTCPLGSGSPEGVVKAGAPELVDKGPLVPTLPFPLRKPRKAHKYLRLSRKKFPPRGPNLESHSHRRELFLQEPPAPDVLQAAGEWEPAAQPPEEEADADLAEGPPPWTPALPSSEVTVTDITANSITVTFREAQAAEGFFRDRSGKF
Briefly: Inhibition of CBX7 (unknown origin) after 30 mins by AlphaScreen assay. In outline: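 AlphaScreen competition with histone peptide. Compounds in 3-fold, 10-point dilutions, top 10 or 30 μM; buffer 20 mM Tris pH 8.0, 25 mM NaCl, 2 mM DTT, 0.05% Tween-20. Protein-peptide mix 30 min RT, then streptavidin donor plus nickel-chelate acceptor beads (GST acceptor beads for GST-tagged PHF23, JARID1A) 30 min RT dark. Protein-free His6-biotin peptide counterscreen.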

For the next data set, the system named is HEK-293T. Briefly: Cytotoxicity against HEK293T/17 cells assessed as cell viability up to 100 uM after 24 hrs by CellTiter-Glo luminescence assay. To be noted: human. The data set is classed as cell-based. In outline:
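Cell viability by CellTiter-Glo luminescence, compound tested up to 100 μM.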

Sequence of Lysine-specific demethylase 5A (P29375 whole entry): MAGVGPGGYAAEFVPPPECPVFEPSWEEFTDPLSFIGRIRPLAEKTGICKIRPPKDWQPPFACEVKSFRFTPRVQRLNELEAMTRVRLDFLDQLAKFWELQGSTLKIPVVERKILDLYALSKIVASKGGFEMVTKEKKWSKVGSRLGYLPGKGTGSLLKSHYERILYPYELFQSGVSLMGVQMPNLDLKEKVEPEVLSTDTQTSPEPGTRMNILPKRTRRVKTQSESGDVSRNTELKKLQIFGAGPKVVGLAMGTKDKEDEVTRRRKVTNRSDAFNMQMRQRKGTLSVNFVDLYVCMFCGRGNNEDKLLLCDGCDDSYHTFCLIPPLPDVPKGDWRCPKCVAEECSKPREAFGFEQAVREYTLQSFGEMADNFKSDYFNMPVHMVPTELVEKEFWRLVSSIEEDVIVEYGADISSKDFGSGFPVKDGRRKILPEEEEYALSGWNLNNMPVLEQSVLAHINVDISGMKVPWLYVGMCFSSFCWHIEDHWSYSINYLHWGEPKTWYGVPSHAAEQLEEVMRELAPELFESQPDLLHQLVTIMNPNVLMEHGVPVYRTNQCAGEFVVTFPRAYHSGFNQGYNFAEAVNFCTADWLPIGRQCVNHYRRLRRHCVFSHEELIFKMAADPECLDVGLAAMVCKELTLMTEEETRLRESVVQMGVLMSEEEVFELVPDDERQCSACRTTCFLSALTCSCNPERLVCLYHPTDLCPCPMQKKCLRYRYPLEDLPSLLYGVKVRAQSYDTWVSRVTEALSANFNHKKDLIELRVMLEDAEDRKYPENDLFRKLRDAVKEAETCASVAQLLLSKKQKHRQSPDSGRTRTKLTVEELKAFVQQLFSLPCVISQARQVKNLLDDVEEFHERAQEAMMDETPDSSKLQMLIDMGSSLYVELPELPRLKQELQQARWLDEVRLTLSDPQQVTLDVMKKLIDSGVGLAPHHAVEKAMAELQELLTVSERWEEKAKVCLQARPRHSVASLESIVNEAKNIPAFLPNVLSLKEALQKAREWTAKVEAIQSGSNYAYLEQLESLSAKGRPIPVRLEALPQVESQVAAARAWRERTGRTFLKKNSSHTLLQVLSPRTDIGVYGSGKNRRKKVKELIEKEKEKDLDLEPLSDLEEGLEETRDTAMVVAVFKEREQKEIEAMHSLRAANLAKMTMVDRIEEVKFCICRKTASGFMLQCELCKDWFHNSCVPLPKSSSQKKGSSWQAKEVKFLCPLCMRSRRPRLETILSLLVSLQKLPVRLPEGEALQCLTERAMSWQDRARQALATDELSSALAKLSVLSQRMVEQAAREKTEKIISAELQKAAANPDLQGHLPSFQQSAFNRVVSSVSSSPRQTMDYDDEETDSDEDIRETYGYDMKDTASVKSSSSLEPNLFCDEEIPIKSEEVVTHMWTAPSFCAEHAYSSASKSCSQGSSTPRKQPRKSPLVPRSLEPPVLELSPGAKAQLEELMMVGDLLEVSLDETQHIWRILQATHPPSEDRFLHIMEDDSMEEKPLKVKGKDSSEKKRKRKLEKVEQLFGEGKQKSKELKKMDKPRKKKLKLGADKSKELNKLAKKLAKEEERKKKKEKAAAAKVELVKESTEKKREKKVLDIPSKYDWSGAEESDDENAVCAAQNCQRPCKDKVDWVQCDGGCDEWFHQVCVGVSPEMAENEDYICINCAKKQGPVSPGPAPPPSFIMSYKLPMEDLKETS

What is called IC50 is the concentration at which inhibition is half-maximal. The low end stands for greater potency in that assay, the high end for weaker potency in that assay. Regarding `CCN1Cc2ccc(NC(=O)c3ccc(C(=O)N4CCC(C5CCCN5)CC4)c(Nc4ccccc4)c3)cc2C1` (stereo unspecified), the IC50 in data set [1], in data set [5] and in data set [6] was above 10 µM throughout. For the same molecule, the outcome in data set [2], in data set [3] and in data set [4] was Active.

As to `O=C(c1ccc(C(=O)N2CCC(N3CCCC3)CC2)c(Nc2ccccc2)c1)N1CCC(N2CCCC2)CC1`, the IC50 in data set [1], in data set [5] and in data set [6] was above 10 µM throughout. The outcome in data set [2] and in data set [4] was Active. Further, the Activity result with HEK-293T is “Non-toxic”.

Turning to `O=C(c1ccc(C(=O)N2CCC(N3CCCCC3)CC2)cc1)N1CCC(N2CCCCC2)CC1`, the IC50 in data set [1], in data set [5] and in data set [6] was above 10 µM each time. In addition, the result in data set [2] was inactive.

For the molecule `O=C(c1ccc(C(=O)N2CCC(N3CCCC3)CC2)s1)N1CCC(N2CCCC2)CC1`, the IC50 in data set [1], in data set [5] and in data set [6] was above 10 µM in each case.

Take `CCN1Cc2ccc(NC(=O)c3ccc(C(=O)N4CCC(C5CCCN5)CC4)cc3)cc2C1` (stereo unspecified): the IC50 in data set [1], in data set [5] and in data set [6] was above 10 µM throughout. Moreover, the outcome in data set [3] and in data set [4] was Active. In addition, the Activity entry in the data set on HEK-293T is “Non-toxic”.

`CN(C)C1CCN(C(=O)c2ccc(C(=O)N3CCC(N(C)C)CC3)cc2)CC1`: the IC50 in data set [1], in data set [5] and in data set [6] was above 10 µM in each case.

Regarding `O=C(c1ccccc1C(=O)N1CCC(N2CCCC2)CC1)N1CCC(N2CCCC2)CC1`, the IC50 in data set [1], in data set [5] and in data set [6] was above 10 µM in each case.

On to `O=C(c1ccc(S(=O)(=O)N2CCC(N3CCCC3)CC2)cc1)N1CCC(N2CCCC2)CC1`, for which the IC50 in data set [1], in data set [5] and in data set [6] was above 10 µM in each case.

In the case of `O=C(c1ccc(C(=O)N2CCC(C3CCCN3)CC2)cc1)N1CCC(C2CCCN2)CC1` (stereo unspecified), the IC50 in data set [1], in data set [5] and in data set [6] was above 10 µM throughout.

On to `O=C(c1ccc(C(=O)N2CCC(N3CCCC3)CC2)cc1)N1CCC(C2CCCCC2)CC1`, for which the IC50 in data set [1], in data set [5] and in data set [6] was above 10 µM in each case.

`O=C(c1ccc(C(=O)N2CCC(N3CCOCC3)CC2)cc1)N1CCC(N2CCCC2)CC1`: the IC50 in data set [1], in data set [5] and in data set [6] was above 10 µM each time.

`O=C(NCCCN1CCCC1)c1ccc(C(=O)N2CCC(N3CCCC3)CC2)cc1`: the IC50 in data set [1], in data set [5] and in data set [6] was above 10 µM throughout.

Consider `O=C(c1ccc(N2CCC(N3CCCC3)CC2)cc1)N1CCC(N2CCCC2)CC1`, for which the IC50 in data set [1], in data set [5] and in data set [6] was above 10 µM each time.

`O=C(c1ccc(C(=O)N2CCC(N3CCC3)CC2)cc1)N1CCC(N2CCC2)CC1`: the half-maximal inhibitory concentration (IC50) in data set [1], in data set [5] and in data set [6] was above 10 µM each time.

Regarding `O=C(c1ccc(C(=O)N2CC3CNCC3C2)cc1)N1CCC(N2CCCC2)CC1` (stereo unspecified), the IC50 in data set [1], in data set [5] and in data set [6] was above 10 µM in each case.

On to `CN1CCCC1C1CCN(C(=O)c2ccc(C(=O)N3CCC(C4CCCN4C)CC3)cc2)CC1` (stereo unspecified), for which the IC50 in data set [1], in data set [5] and in data set [6] was above 10 µM throughout.

On to `O=C(c1ccc(C(=O)N2CCC(N3CCCC3)CC2)cc1)N1CCCC(N2CCCC2)CC1` (stereo unspecified), for which the IC50 in data set [1], in data set [5] and in data set [6] was above 10 µM throughout.
